Screens from PubChem.
Only some compounds are listed: those with a hit (about 1.5% of all), similar ones and a draw of the others.
PKA-R2B act = activators of PKA-R2B holoenzyme, primary screen, biochemical, fluorescence polarization, Cy5-IP20, human; PKA-R2B holoenzyme dissociation; R2B truncated from residue 108, S112A mutant; 0% DMSO only, 100% 113 µM cGMP; cAMP-dependent protein kinase catalytic subunit beta (Homo sapiens) + cAMP-dependent …; activation, % at 11.4 µM; actives 0.079% (n = 340,000);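 active means activation above a cutoff set at the mean over all compounds plus 3 SD, cut at about 18% in these data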;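 further: higher means more holoenzyme dissociation and a rise in polarization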
Target sequence (P31323 whole entry, looked up, other chains not shown, the tested form may be a part): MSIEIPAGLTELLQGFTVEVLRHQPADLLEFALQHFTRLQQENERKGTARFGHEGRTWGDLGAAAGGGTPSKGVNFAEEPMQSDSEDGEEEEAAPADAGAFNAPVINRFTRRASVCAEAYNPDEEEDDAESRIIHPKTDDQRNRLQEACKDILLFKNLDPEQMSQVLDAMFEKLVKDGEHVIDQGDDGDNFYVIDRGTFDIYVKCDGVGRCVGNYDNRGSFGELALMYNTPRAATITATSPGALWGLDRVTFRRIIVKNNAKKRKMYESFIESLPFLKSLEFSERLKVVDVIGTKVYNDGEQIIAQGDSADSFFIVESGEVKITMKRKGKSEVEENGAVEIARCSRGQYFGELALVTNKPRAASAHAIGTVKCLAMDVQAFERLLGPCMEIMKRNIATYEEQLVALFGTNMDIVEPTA
Rin1-Abl PPI inh = inhibitors of Rin1-Abl protein binding, primary screen, biochemical, TR-FRET; Tyrosine-protein kinase ABL1 (Homo sapiens) + Ras and Rab interactor 1 (Homo sapiens), …; inhibition, % at 7.35 µM; actives 0.4% (n = 360,000); AID 588664, 2011; in the data active means inhibition above about 5%, passing the limit was not always enough
Cardio protect = cardioprotection against H2O2-induced cell death, primary screen, uHTS, H9c2 cells, ATPLite luminescence. H9c2 cardiomyocytes, H2O2 injury protection, 2 h. protection from H2O2 cell death, % at 20 µM. actives 0.63% (n = 360,000). AID 588492, 2011;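 active means compounds giving at least 50% protection of heart cells from peroxide-induced death in the single-dose screen, raw or plate-pattern-corrected value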;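 further: 0% = DMSO wells with peroxide and 100% = DMSO wells without peroxide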
PKA-R1A activ = activators of PKA-R1A holoenzyme, primary screen, biochemical, fluorescence polarization, Cy5-IP20, bovine R1A, mouse PKAc; cAMP-dependent protein kinase type I-alpha regulatory subunit (Bos taurus) + …; PKA-R1A dissociation; scaled: DMSO 0%, 113 µM cGMP 100%; activation, % at 11.4 µM; actives 0.083% (n = 340,000);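 active means percent activation above the mean of all tested compounds plus 3 SD, cut at about 19% in these data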;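 further: higher means more PKAc released from R1A so a rise in polarization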
Tb MetRS inh = T. brucei MetRS inhibitors, primary screen, biochemical, luminescence. purified T. brucei MetRS, ATP depletion, Kinase-Glo luminescence. inhibition, % at 11.9 µM. actives 0.4% (n = 360,000). methionyl-tRNA synthetase (Trypanosoma brucei brucei). AID 624268, 2012;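 active means inhibition above a per-plate cutoff of the control wells' mean inhibition plus 3 SD, cut at about 5.5% in these data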;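 further: 0% = DMSO wells median and 100% = median of wells with control inhibitor compound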
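Test system – parasite MetRS enzyme · Reagent – substrates ATP, L-methionine and bulk Escherichia coli tRNA · Doses – 11.9 µM compound single dose, 0.9% DMSO · Times – 15 min enzyme-compound preincubation, 2 h reaction, 10 min detection, 25 °C · Signal – Kinase-Glo luminescence, ATP depletion format · Controls – DMSO-only wells as low control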
TbMetRS confirm = T. brucei MetRS inhibitors, confirmation, biochemical, luminescence. AID 624412, 2012. T. brucei MetRS enzyme, luminescence (ATP depletion). actives 93% (n = 1,400). shares compounds with Tb MetRS inh. inhibition, % at 11.9 µM; in the data active means inhibition above about 7%
Jurkat cytotox = Jurkat T cell cytotoxicity, cytotoxicity control for T. brucei MetRS inhibitor project, luminescence, high throughput; shares compounds with Tb MetRS inh; Jurkat cells viability, ATP luminescence; inhibition, % at 8.3 µM; actives 12% (n = 1,400); in the data active means inhibition above about 15%;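 further: 0% = vehicle and 100% = reference inhibitor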
TbMetRS FP orth = T. brucei MetRS inhibitors, orthogonal assay for T. brucei MetRS inhibitor project, biochemical, fluorescence polarization | inhibition, % at 11.9 µM | purified T. brucei MetRS | shares compounds with Tb MetRS inh | actives 44% (n = 1,400) | AID 651607, 2012; in the data active means inhibition above about 17%;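 further: 0% = vehicle wells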
The depositor's hits bear a star; x = no result shown.

SMILES	PKA-R2B act	Rin1-Abl PPI inh	Cardio protect	PKA-R1A activ	Tb MetRS inh	TbMetRS confirm	Jurkat cytotox	TbMetRS FP orth
O=C(CNS(=O)(=O)c1ccc([N+](=O)[O-])cc1)N/N=C/c1ccc(O)cc1O	3.9	-2.9	54.7*	6.5	15.5*	36.2*	46.1*	22.0*
CC(C)C1CC(=O)NC(SCC(=O)Nc2ccc(Br)cc2)=C1C#N (stereo unspecified)	2.7	1.2	-25.5	7.4	11.9*	18.2*	9.4	7.3
CCC[C@H]1CN(Cc2ccccc2)C(=O)[C@@H]1CC(=O)NC	-6.7	-1.2	-5.3	5.5	-0.5	x	x	x
COc1cccc(C2CC(c3ccc(Cl)cc3Cl)Nc3nc(N)nn32)c1 (stereo unspecified)	0.5	0.6	-13.6	-3.5	8.3*	13.2*	4.5	5.3
COc1ccc(NC(=S)N2CCC(c3nc4ccc(Cl)cc4[nH]3)CC2)c(OC)c1	11.2	7.0	0.8	-6.8	14.7*	36.3*	0.9	23.6*
O=C(CN1CCN(Cc2ccc(Cl)cc2)CC1)N/N=C/c1c[nH]c2ccccc12	-7.1	-0.9	-4.6	5.8	8.4*	30.8*	0.4	15.6
Cc1cc(NC(=O)/C=C/c2ccccc2)c(C(C)C)cc1O	14.0	0.1	-1.9	1.3	0.0	x	x	x
Cc1ccc(NC(=O)CN(C)C(=O)c2cc(S(=O)(=O)N(C)C)ccc2N2CCCC2)cc1	-12.3	1.1	-1.5	-6.7	48.7*	78.1*	4.9	52.5*
Nc1ncnc2nc(SCCOc3ccc(Cl)cc3)[nH]c12	2.1	1.5	2.7	-11.7	5.7*	14.2*	-12.4	1.9
CCc1cc(Cn2nc(-c3ccccc3)cc2C(=O)NCc2cccc(Br)c2)on1	-0.6	1.3	-3.7	3.4	53.1*	77.2*	4.4	69.5*
O=C(Nc1nc2c(s1)CCCC2)C1CCCN1C(=O)c1cccs1 (stereo unspecified)	1.6	-3.8	-9.7	0.5	5.9*	2.7	-6.6	5.5
Cc1c(-c2ccc(Br)cc2)nc2ccccn12	0.5	-1.5	-9.1	3.7	11.8*	22.6*	0.0	12.8
C=CCNC(=S)NNC(=O)COc1ccc2cc(Br)ccc2c1	-5.6	-6.1	-8.3	-13.6	19.4*	46.5*	-0.7	23.6*
CN(Cc1cccc(Cl)c1Cl)c1ccc(S(=O)(=O)N2CCCCC2)cc1[N+](=O)[O-]	5.2	-0.5	-9.1	-12.1	-0.5	x	x	x
CCOc1ccc2[nH]c(=O)c(CN(CCCN3CCOCC3)C(=O)Nc3ccc(F)cc3)cc2c1	1.0	-3.0	6.7	6.3	0.2	x	x	x
Cc1ccc(NC(=O)CCNS(=O)(=O)c2ccc(Br)s2)cc1	-3.5	4.4	-2.1	13.1	17.7*	39.8*	-0.6	23.8*
CC(C)CN(C(=O)COC(=O)/C=C/c1cccs1)c1c(N)n(Cc2ccccc2)c(=O)[nH]c1=O	9.0	3.0	3.4	-1.1	-0.3	x	x	x
Clc1ccc2nc(-c3ccc(Cl)nc3)[nH]c2c1	-7.5	-0.3	-9.9	-0.6	24.9*	46.2*	15.1*	22.1*
COc1cccc(CNC(=O)CSc2nnc3c(n2)[nH]c2ccc(C)cc23)c1	6.8	2.2	-0.4	13.1	18.6*	78.5*	4.5	46.1*
COc1ccc(NC(=O)c2ccco2)cc1NC(=O)c1ccco1	2.0	1.6	-2.9	16.4	-0.2	x	x	x
COc1ccc(N2C(=O)C(CC(=O)Nc3ccc(Cl)cc3)N(NC(=O)c3cccc(F)c3)C2=S)cc1 (stereo unspecified)	-8.8	-0.9	3.0	-8.4	38.8*	50.8*	-8.8	24.3*
Cc1ccc(-c2n[nH]c(=O)c3ccccc23)cc1S(=O)(=O)N(C)C	3.7	0.6	26.5	2.3	0.2	x	x	x
CCOc1cccc(-c2c(C(=O)N/N=C/c3ccc(C)o3)nnn2-c2nonc2N)c1	3.0	1.9	3.5	-9.2	-0.4	x	x	x
NS(=O)(=O)c1cccc(NC(=O)COC(=O)CSCc2ccccc2)c1	-4.3	1.0	13.6	5.8	-0.2	x	x	x
CC(=O)c1ccc2c(c1)C1C=CCC1C(c1ccncc1)N2 (stereo unspecified)	-7.1	-0.7	11.3	-19.4	0.3	x	x	x
SMILES	PKA-R2B act	Rin1-Abl PPI inh	Cardio protect	PKA-R1A activ	Tb MetRS inh	TbMetRS confirm	Jurkat cytotox	TbMetRS FP orth
COc1ccccc1Nc1nccc(N(C)C)c1C#N	7.6	0.5	4.3	-8.4	-0.2	x	x	x
Nc1ncnc2nc(SCC(=O)Nc3cccc(C(F)(F)F)c3)[nH]c12	9.6	0.2	0.4	-6.9	33.3*	56.8*	-3.3	27.6*
Cc1ccc(OCCCC(=O)Nc2nc3ccccc3[nH]2)cc1	-3.2	2.7	14.2	8.4	4.4	x	x	x
O=C(Nc1ccccc1Cl)c1ccc2c(=O)n3c(nc2c1)CCC3	-3.9	-2.2	0.5	-4.0	-0.2	x	x	x
O=C(NC(=O)c1ccccc1)OCCN1C(=O)c2ccccc2C1=O	-5.2	-0.2	3.7	-5.6	-0.5	x	x	x
COC(=O)CN1C(=S)N(c2ccc(Cl)cc2)C(=O)C1CC(=O)Nc1ccccc1 (stereo unspecified)	-4.2	0.4	16.9	6.2	0.8	x	x	x
CC(C)(C)c1ccccc1NC(=O)c1ccc(-n2cncn2)c([N+](=O)[O-])c1	-3.0	0.9	3.7	-5.9	13.5*	43.4*	2.0	14.0
O=C1/C(=C/c2c[nH]c3ccccc23)CCC/C1=C\c1c[nH]c2ccccc12	-5.5	-3.0	4.3	0.4	6.2*	7.5*	17.9*	17.6*
NC(=O)Cn1nnc(-c2ccc(NC(=O)c3ccc(F)cc3)cc2)n1	-7.5	-0.5	1.4	-3.2	0.0	x	x	x
O=S(=O)(NCc1ccc(Cl)cc1Cl)c1ccc(N2CCOCC2)nc1	1.8	0.0	-4.4	-0.1	6.9*	13.6*	-2.9	3.1
C[C@@H]1CN([C@@H](C)CO)C(=O)c2cc(NC(=O)Nc3ccc4c(c3)OCO4)ccc2O[C@H]1CN(C)S(=O)(=O)c1ccc(F)cc1	9.8	2.0	19.5	3.9	-0.2	x	x	x
CCCn1cnc2cc(NCc3cccc(OC)c3O)ccc21	-0.3	-1.7	-1.1	2.5	8.4*	15.2*	-0.1	3.0
Cc1cc(Br)ccc1NC(=O)c1ccc(-n2cncn2)c([N+](=O)[O-])c1	2.0	-0.7	1.2	1.1	32.1*	79.2*	1.6	52.4*
